The results in this text go back to ChEMBL document CHEMBL1137720, “New acyclic nucleosides analogues as potential analgesic, anti-inflammatory, anti-oxidant and anti-microbial derived from pyrimido[4,5-b]quinolines” (2009).

The structures appear in SMILES notation.

The species named for the first experiment is Mus musculus. Nature of the experiment: Analgesic activity in Swiss mouse assessed as reaction time after 60 mins by hot plate test. The experiment is classed as functional.
Details: not given
The gist of the method:
(§1)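 Swiss mice of both sexes, 25–30 g, were housed at 22 ± 1 °C on a 12 h light/dark cycle with free access to diet and water. Hot-plate testing followed Turner's method.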
Background: In hot-plate and tail-flick tests a longer latency is read as antinociception.
With `CC(=O)OC[C@@H](OC(C)=O)[C@H](OC(C)=O)[C@H](OC(C)=O)[C@@H](OC(C)=O)c1n[nH]c2nc3nc4c(c(-c5ccc(Cl)cc5)c3c(=O)n12)CCC/C4=C\c1ccc(Cl)cc1`, the Activity was found to be 2.667 s.

A further experiment relates to Rattus norvegicus. Nature of the experiment: Antiinflammatory activity in Sprague-Dawley rat assessed as inhibition of carrageenan-induced paw edema after 3 hrs. In kind it is functional.
Details: not given
The gist of the method:
(§2)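 Adult female Sprague-Dawley rats, 150–180 g, were used (n = 6 per group). Paw volume increase after carrageenan was read at 1, 2, 3 and 4 h. % edema inhibition was calculated against untreated controls. The reference drug was given orally at 10 mg/kg as an aqueous suspension.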
`CC(=O)OC[C@@H](OC(C)=O)[C@H](OC(C)=O)[C@H](OC(C)=O)[C@@H](OC(C)=O)c1n[nH]c2nc3nc4c(c(-c5ccc(Cl)cc5)c3c(=O)n12)CCC/C4=C\c1ccc(Cl)cc1`: the “inhibition (INH)” value was 18.48%.

Another experiment has as its system Rattus norvegicus. As to the kind of experiment: Antiinflammatory activity in Sprague-Dawley rat assessed as inhibition of carrageenan-induced paw edema after 4 hrs. The experiment is classed as functional.
Details: not given
In short, it runs like this: as §2
Consider `CC(=O)OC[C@@H](OC(C)=O)[C@H](OC(C)=O)[C@H](OC(C)=O)[C@@H](OC(C)=O)c1n[nH]c2nc3nc4c(c(-c5ccc(Cl)cc5)c3c(=O)n12)CCC/C4=C\c1ccc(Cl)cc1`, for which the “inhibition (INH)” value was 17.19%.

Another experiment deals with Pseudomonas aeruginosa. Nature of the experiment: Antibacterial activity against Pseudomonas aeruginosa ATCC 10145 at 100 ug/disk after 24 to 48 hrs by agar disk diffusion method. The experiment is classed as functional. Particulars: read-out: DIZ. In short, it runs like this: (§3)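 Agar disc diffusion used sterile 5 mm filter-paper discs loaded with 100 µg per disc, with DMSO as solvent. Plates were incubated 24–28 h at 37 °C and inhibition zone diameters measured: 6–10 mm slight, 11–15 mm moderate, >15 mm high. For MIC, discs carried varying amounts, and MIC was the lowest amount giving no visible growth.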
For `CC(=O)OC[C@@H](OC(C)=O)[C@H](OC(C)=O)[C@H](OC(C)=O)[C@@H](OC(C)=O)c1n[nH]c2nc3nc4c(c(-c5ccc(Cl)cc5)c3c(=O)n12)CCC/C4=C\c1ccc(Cl)cc1`, the zone of inhibition at 100 µg/disc amounted to 10 mm.

Tested on in another experiment: not listed separately
Nature of the experiment: Antioxidant activity assessed as inhibition of ABTS-oxidation in 0.1 M phosphate buffer at pH 7. The experiment is classed as functional.
Details: not given
In short, it runs like this:
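ABTS (60 µM, 2 mL) was mixed with MnO2 (25 mg/mL) in 0.1 M phosphate buffer pH 7, then shaken, centrifuged and filtered. Radical solution A734 was set to about 0.5. MeOH/buffer served as negative control.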
As a reminder, the inhibition is the relative decrease from the control value, in per cent. Regarding `CC(=O)OC[C@@H](OC(C)=O)[C@H](OC(C)=O)[C@H](OC(C)=O)[C@@H](OC(C)=O)c1n[nH]c2nc3nc4c(c(-c5ccc(Cl)cc5)c3c(=O)n12)CCC/C4=C\c1ccc(Cl)cc1`, the inhibition amounted to 42.6%.

A further experiment relates to Rattus norvegicus. Nature of the experiment: Antiinflammatory activity in Sprague-Dawley rat assessed as inhibition of carrageenan-induced paw edema after 1 hr. In kind it is functional.
Details: not given
The gist of the method: as §2
Consider `CC(=O)OC[C@@H](OC(C)=O)[C@H](OC(C)=O)[C@H](OC(C)=O)[C@@H](OC(C)=O)c1n[nH]c2nc3nc4c(c(-c5ccc(Cl)cc5)c3c(=O)n12)CCC/C4=C\c1ccc(Cl)cc1`, for which the “inhibition (INH)” value worked out at 21.88%.

A further experiment has as its system Candida albicans. As to the kind of experiment: Antimicrobial activity against Candida albicans ATCC 14053 at 100 ug/disk after 5 days by agar disk diffusion method. In kind it is functional. The note with it: ATCC 14053, 120 h, read-out: DIZ. (Agar diffusion results depend on both activity and mobility in agar.)
Regarding `CC(=O)OC[C@@H](OC(C)=O)[C@H](OC(C)=O)[C@H](OC(C)=O)[C@@H](OC(C)=O)c1n[nH]c2nc3nc4c(c(-c5ccc(Cl)cc5)c3c(=O)n12)CCC/C4=C\c1ccc(Cl)cc1`, the zone of inhibition at 100 µg/disc was 11 mm.

Another experiment has as its system Rattus norvegicus. As to the kind of experiment: Antiinflammatory activity in Sprague-Dawley rat assessed as inhibition of carrageenan-induced paw edema after 2 hrs. In kind it is functional.
Details: not given
In short, it runs like this:
as §2
On the technique in general: Carrageenan injected into the paw causes an acute inflammation.
Consider `CC(=O)OC[C@@H](OC(C)=O)[C@H](OC(C)=O)[C@H](OC(C)=O)[C@@H](OC(C)=O)c1n[nH]c2nc3nc4c(c(-c5ccc(Cl)cc5)c3c(=O)n12)CCC/C4=C\c1ccc(Cl)cc1`, for which the “inhibition (INH)” value came to 14%.

The species entered for the next experiment is Mus musculus. As to the kind of experiment: Analgesic activity in Swiss mouse assessed as reaction time after 30 mins by hot plate test. In kind it is functional.
Details: not given
In short, it runs like this: as §1
For the molecule `CC(=O)OC[C@@H](OC(C)=O)[C@H](OC(C)=O)[C@H](OC(C)=O)[C@@H](OC(C)=O)c1n[nH]c2nc3nc4c(c(-c5ccc(Cl)cc5)c3c(=O)n12)CCC/C4=C\c1ccc(Cl)cc1`, the Activity is listed as 2.65 s.

The species named for a further experiment is Mus musculus. As to the kind of experiment: Analgesic activity in Swiss mouse assessed as reaction time after 90 mins by hot plate test. The experiment is classed as functional.
Details: not given
The gist of the method: as §1
Consider `CC(=O)OC[C@@H](OC(C)=O)[C@H](OC(C)=O)[C@H](OC(C)=O)[C@@H](OC(C)=O)c1n[nH]c2nc3nc4c(c(-c5ccc(Cl)cc5)c3c(=O)n12)CCC/C4=C\c1ccc(Cl)cc1`, for which the Activity was 2.483 s.

In the next experiment the test system is Escherichia coli. As to the kind of experiment: Antibacterial activity against Escherichia coli ATCC 23566 at 100 ug/disk after 24 to 48 hrs by agar disk diffusion method. Particulars: read-out: DIZ. In kind it is functional. In short, it runs like this:
as §3
`CC(=O)OC[C@@H](OC(C)=O)[C@H](OC(C)=O)[C@H](OC(C)=O)[C@@H](OC(C)=O)c1n[nH]c2nc3nc4c(c(-c5ccc(Cl)cc5)c3c(=O)n12)CCC/C4=C\c1ccc(Cl)cc1`: the zone of inhibition at 100 µg/disc is 14 mm.

For another experiment, the system named is Staphylococcus aureus. As to the kind of experiment: Antibacterial activity against Staphylococcus aureus ATCC 25923 at 100 ug/disk after 24 to 48 hrs by agar disk diffusion method. The experiment is classed as functional. The note with it: read-out: DIZ. The gist of the method: as §3
With `CC(=O)OC[C@@H](OC(C)=O)[C@H](OC(C)=O)[C@H](OC(C)=O)[C@@H](OC(C)=O)c1n[nH]c2nc3nc4c(c(-c5ccc(Cl)cc5)c3c(=O)n12)CCC/C4=C\c1ccc(Cl)cc1`, the zone of inhibition at 100 µg/disc was determined as 10 mm.

Tested on in a further experiment: not listed separately
Nature of the experiment: Antioxidant activity in Sprague-Dawley rat erythrocytes assessed as ABTS-induced hemolysis after 1 hr. In kind it is functional, Erythrocyte. Also noted: concentration or dose not given beside the values.
Details: not given
For `CC(=O)OC[C@@H](OC(C)=O)[C@H](OC(C)=O)[C@H](OC(C)=O)[C@@H](OC(C)=O)c1n[nH]c2nc3nc4c(c(-c5ccc(Cl)cc5)c3c(=O)n12)CCC/C4=C\c1ccc(Cl)cc1`, the Activity is listed as 8.33%.

The next experiment concerns Aspergillus fumigatus. As to the kind of experiment: Antimicrobial activity against Aspergillus fumigatus ATCC 96918 at 100 ug/disk after 5 days by agar disk diffusion method. The experiment is classed as functional. The note with it: ATCC 96918, 120 h, read-out: DIZ.
For `CC(=O)OC[C@@H](OC(C)=O)[C@H](OC(C)=O)[C@H](OC(C)=O)[C@@H](OC(C)=O)c1n[nH]c2nc3nc4c(c(-c5ccc(Cl)cc5)c3c(=O)n12)CCC/C4=C\c1ccc(Cl)cc1`, the zone of inhibition at 100 µg/disc worked out at 11 mm.
